Assay results: paper PMC10749586 (Nature, 2023)
pEC50, pKd: −log10 of the molar value. Read-outs that look alike come from different tables or passages of the source.

Legend:
[1] = molecular target: BRD4(BD1)-TCIP1-BCL6(BTB) ternary complex (Homo sapiens, UniProt O60885+P41182, C67R/C84N/C8Q); experiment: Biolayer interferometry of ternary complex; assay type: binding
Procedure, shortened: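 Biolayer interferometry used biotinylated BCL6(BTB)-AviTag (100 nM) loaded on streptavidin tips. Wells held tag-cleaved BRD4(BD1) (50 µM, excess) with test compound titrated from 5.5 nM to 12 µM, at 25 °C. Steps were 300 s association, 300 s dissociation and 30 s baseline. Off-rate came from dissociation curves at 7–8 doses, n = 3 independent replicates, mean ± s.d.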

[2] = tested on: BRD4 / Pol II / H3K27ac chromatin occupancy; experiment: ChIP-seq; assay type: cell-based, human
Procedure, shortened: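 KARPAS422 cells (30 million) received test compound or DMSO, then were crosslinked with 1% formaldehyde for 12 min and quenched with 0.125 M glycine. Nuclei were prepared and immunoprecipitated overnight at 4 °C. Chromatin input was 50 µg for Pol II Ser2/Ser5 phos and 25 µg for H3K27ac, with Drosophila spike-in. Differential peaks: Wald test, Benjamini–Hochberg, padj ≤ 0.05, |log2| ≥ 0.5.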

BCL6 reporter = BCL6 reporter assay in KARPAS422 cells; assay type: cell-based, human; conditions: read-out: EC50 of BCL6 reporter activation, 8 h
Procedure, shortened: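 KARPAS422 cells were lentivirally transduced with the BCL6 reporter construct and selected. They were then treated with test compound for 8 h, washed in 2.5% FBS/PBS, stained with 7-AAD (1:250 v/v) for live/dead and analysed by flow cytometry. A GFP-positive gate was set from non-transduced cells. The FITC histogram area past threshold, over live cells, was normalized to DMSO.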

[3] = tested on: MYC, p21, FOXO3, BCL6, BRD4 protein levels; experiment: Western blots of target proteins in DLBCL cells; assay type: cell-based, human
Procedure, shortened: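 Cells plated at 1 M ml−1 were treated with test compound (e.g., 20 h in KARPAS422). Two million cells were lysed on ice in RIPA (pH 8, 1% SDS, 1 mM DTT) with benzonase for 20 min. Lysates were cleared at 14,000g for 10 min at 4 °C and quantified by Bradford. Immunoblots probed BCL6, BRD4, BCL2, p53, MYC, FOXO3 and p21, with GAPDH as loading control.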

[4] = tested on: primary human tonsillar lymphocytes; experiment: Cell viability of primary human tonsillar lymphocytes; assay type: cell-based; conditions: read-out: EC50 of cell viability, 72 h
KARPAS422 cells [5] = experiment: Cell viability; assay type: cell-based, human; conditions: for fold less-effective cell killing than TCIP1: JQ1 and BI3812 added separately or together, 72 h
[6] = Mouse tolerability and pharmacokinetic study; assay type: in vivo; conditions: 10 mg kg^−1 i.p. once daily for 5 days, C57BL/6 mice
SUDHL5 cells = experiment: Cell viability in SUDHL5 cells with or without serum starvation; assay type: cell-based, human
Procedure, shortened: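 SUDHL5 cells were arrested in G0/G1 by serum starvation, or left unstarved, before test compound addition. Viability was read with PrestoBlue resazurin reagent (1.5 h, fluorescence 560/590 nm). Signal was background-subtracted and normalized to DMSO-treated cells. n = 3 biological replicates, mean ± s.d.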

BRD4(BD1) = BRD4(BD1) (Homo sapiens, UniProt O60885); experiment: ITC binary titration, TCIP1 and BRD4; assay type: binding; conditions: read-out: Kd of BRD4-TCIP1 (binary)
KARPAS422 cells [7] = experiment: Cell cycle and TUNEL analysis; assay type: cell-based, human; conditions: cell-cycle analysis with TUNEL; 100 nM, 24 h
OCILY19 cells = experiment: Cell viability of OCILY19 cells; assay type: cell-based, human; conditions: OCILY19, no detectable BCL6
[8] = tested on: KARPAS422 cells gene expression; experiment: RNA sequencing in KARPAS422 cells; assay type: cell-based, human
KARPAS422 cells [9] = experiment: Annexin V apoptosis assay; assay type: cell-based, human
Procedure, shortened: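 KARPAS422 cells (500,000, plated at 1 M ml−1) were exposed to test compound for the stated times and doses, then harvested on ice and washed twice. They were stained with 7-AAD plus FITC-annexin V for 15 min at room temperature and read immediately by flow cytometry. Gates came from single-stain and no-stain controls. Kinetics used 2–6 biological replicates, mean ± s.d.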

[10] = tested on: MYC, p21, FOXO3, BCL6, BRD4 protein levels; conditions: BET/BRD4 inhibitor; cited from earlier work
DLBCL cell lines = experiment: Cell viability; assay type: cell-based, human; conditions: titrated against constant TCIP1 that kills 50–95% of cells within 72 h
[11] = 2 h, 10 nM, out of 51,678 consensus peaks

Compound: CNC(=O)COc1cc2cc(Nc3nc(N4CCC(C(=O)NCCCCCCCNC(=O)C[C@@H]5N=C(c6ccc(Cl)cc6)c6c(sc(C)c6C)-n6c(C)nnc65)CC4)ncc3Cl)cc(OC)c2n(C)c1=O [TCIP1]
- off-rate of ternary complex [1]: 26 ms^−1
- H3K27ac peaks decreased [2, 11]: 70 peaks
- H3K27ac peaks increased [2, 11]: 126 peaks
- increase of BRD4 binding over genomic BCL6-binding sites ([2]; ChIP-seq): 50%
- BRD4 levels increase at promoters of upregulated genes ([2]; ChIP-seq, 1 h of TCIP1 addition): approximately 150%
- pEC50 (BCL6 reporter): 8.30
- time to FOXO3 activation ([3]; 10 nM): ≤ 2 h
- effect on BRD4 protein levels ([3]; 20 h, KARPAS422): did not change substantially
- time to reduction of MYC protein levels ([3]; after addition of drug): ≤ 2 h
- concentration from which MYC levels are reduced ([3]; western blot, DLBCL cells): less than 1 nM
- concentration that activates FOXO3 ([3]; western blot, DLBCL cells): 0.5 nM
- concentration inducing the BCL6L isoform ([3]; western blot, Fig. 4k): ≤ 1 nM
- pEC50 [4]: ~6.68
- pEC50 (KARPAS422 cells [5]; read-out: EC50 of cell viability, KARPAS422, 72 h after addition of drug): 8.89
- body weight change [6]: no significant changes in mouse body weight
- histology (haematoxylin and eosin) of lung and spleen [6]: did not reveal noticeable abnormalities
- pEC50 (SUDHL5 cells; read-out: EC50 of cell viability after G0/G1 arrest, SUDHL5, serum starvation): 9.60
- pEC50 (SUDHL5 cells; read-out: EC50 of cell viability without arrest, SUDHL5, no serum starvation): 8.49
- pKd (BRD4(BD1)): 5.29
- cell-cycle effect (KARPAS422 cells [7]): induced both a G1/S and G2/M block in the cell cycle
- response in cell viability (OCILY19 cells): little or no response compared with controls
- number of genes induced at early timepoints ([8]; 10 nM, 1, 2 and 4 h, KARPAS422): approximately 140 genes
- number of genes with increased expression ([8]; 10 nM, 20 h, KARPAS422): 1,654 genes
- number of genes with reduced expression ([8]; 10 nM, 20 h, KARPAS422): 1,347 genes
- time to upregulation of the long isoform of BCL6 mRNA ([8]; RT-qPCR, 10 nM): 1 to 2 h
- time to detectable apoptosis (KARPAS422 cells [9]): 4 to 8 h

Compound: Cc1sc2c(c1C)C(c1ccc(Cl)cc1)=N[C@@H](CC(=O)OC(C)(C)C)c1nnc(C)n1-2 [JQ1]
- drug level at which MYC expression is reduced [10]: 500 nM
- fold less-effective cell killing than TCIP1 (KARPAS422 cells [5]): 100–1,000 fold
- rescue of TCIP1-induced cell death by competitive titration (DLBCL cell lines): prevented death by TCIP1

Compound: CNC(=O)COc1cc2cc(Nc3nc(N4CCC(C(=O)N(C)C)CC4)ncc3Cl)cc(OC)c2n(C)c1=O [BI3812]
- fold less-effective cell killing than TCIP1 (KARPAS422 cells [5]): 100–1,000 fold
- rescue of TCIP1-induced cell death by competitive titration (DLBCL cell lines): prevented death by TCIP1
